These results are taken from ChEMBL document CHEMBL3593157, “Discovery of a 1-isopropyltetrahydroisoquinoline derivative as an orally active N-type calcium channel blocker for neuropathic pain” (Bioorg Med Chem, 2015).

Data set [1] in a line: Inhibition of N-type calcium channel in human IMR-32 cells by FLIPR assay. The data set is classed as cell-based. The method in brief: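 Fluorometric imaging plate reader calcium assay in IMR-32 human neuroblastoma cells. Nitrendipine present to block endogenous L-type calcium channels. IC50 determined in duplicate in one experiment.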
The next data set deals with Cytochrome P450 2D6 (Homo sapiens, UniProt P10635). Description: Inhibition of CYP2D6 in human liver microsomes using dextromethorphan as substrate preincubated for 30 mins before substrate addition measured after 20 mins by LC-MS/MS analysis. On the technique in general: Liver microsomes are vesicles of endoplasmic reticulum, rich in cytochrome P450 enzymes.
Cytochrome P450 2D6, sequence (P10635 whole entry): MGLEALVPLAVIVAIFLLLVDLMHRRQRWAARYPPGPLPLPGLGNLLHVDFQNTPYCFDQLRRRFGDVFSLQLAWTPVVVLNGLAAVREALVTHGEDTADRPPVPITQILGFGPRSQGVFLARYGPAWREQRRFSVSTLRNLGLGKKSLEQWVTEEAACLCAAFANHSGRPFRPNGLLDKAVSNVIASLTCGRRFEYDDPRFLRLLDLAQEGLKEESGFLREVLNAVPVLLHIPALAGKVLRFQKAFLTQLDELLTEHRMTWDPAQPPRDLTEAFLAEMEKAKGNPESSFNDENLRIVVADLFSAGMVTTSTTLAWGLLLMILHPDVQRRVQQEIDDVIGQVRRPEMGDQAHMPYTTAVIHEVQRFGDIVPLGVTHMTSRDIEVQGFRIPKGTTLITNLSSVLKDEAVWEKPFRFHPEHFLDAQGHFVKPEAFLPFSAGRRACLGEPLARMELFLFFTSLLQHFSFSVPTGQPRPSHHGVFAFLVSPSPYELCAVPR
The test system of data set [2] is Rattus norvegicus. Description: Analgesic activity in po dosed Sprague-Dawley rat L5/L6 spinal nerve ligation model assessed as reduction of mechanical allodynia. The format is functional, organism-based. The method in brief: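 Male Sprague-Dawley rats with L5/L6 spinal nerve ligation (Chung method). Compound given orally at 1 to 10 mg/kg. Hindpaw withdrawal threshold to mechanical stimuli measured on the operated and non-operated sides against vehicle groups, n = 8. ED50 derived from the dose-response. Dunnett's test against the operated-side vehicle group.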

Data set [3] can be described thus: Aqueous solubility of the compound in Japanese Pharmacopoeia 2nd fluid at pH 6.8. The data set is classed as physicochemical. The method in brief:
(§1)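 Solubility measured in Japanese Pharmacopoeia 1st fluid for the dissolution test (pH 1.2) and 2nd fluid (pH 6.8).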

The subject of data set [4] is Mus musculus. Description: Antinociceptive activity in ddY mouse assessed as inhibition of formalin-induced paw lifting/licking behavior at 100 mg/kg, po administered 15 mins before formalin challenge measured up to 15 to 25 mins. The data set is classed as functional. The method, boiled down:
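Male ddY mice dosed orally at 100 mg/kg. 2% formalin (20 µL) injected subcutaneously into the plantar hindpaw. Lifting/licking time in the second phase (15–25 min) expressed as % inhibition.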

For another data set, the target named is Cytochrome P450 2C9 (Homo sapiens, UniProt P11712). As to the kind of experiment: Inhibition of recombinant human CYP2C9 using 7-methoxy-4-trifluoromethylcoumarin as substrate after 45 mins by fluorescence-based assay. The format is ADME.
Cytochrome P450 2C9, sequence (P11712 whole entry): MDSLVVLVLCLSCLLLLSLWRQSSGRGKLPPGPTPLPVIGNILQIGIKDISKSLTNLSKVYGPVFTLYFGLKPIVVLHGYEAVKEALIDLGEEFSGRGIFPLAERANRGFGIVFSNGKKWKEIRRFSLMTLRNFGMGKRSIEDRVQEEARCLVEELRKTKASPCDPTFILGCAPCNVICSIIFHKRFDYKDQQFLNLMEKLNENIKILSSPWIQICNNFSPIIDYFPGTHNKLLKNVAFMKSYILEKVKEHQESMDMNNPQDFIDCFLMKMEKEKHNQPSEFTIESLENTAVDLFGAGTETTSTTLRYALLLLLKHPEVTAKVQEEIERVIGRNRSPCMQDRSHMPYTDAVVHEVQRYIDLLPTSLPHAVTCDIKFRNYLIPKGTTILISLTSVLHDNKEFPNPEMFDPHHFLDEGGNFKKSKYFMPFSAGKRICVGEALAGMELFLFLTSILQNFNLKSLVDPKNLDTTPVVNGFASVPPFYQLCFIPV
For data set [5], the system named is Mus musculus. As to the kind of experiment: Antinociceptive activity in intrathecally dosed ddY mouse assessed as reduction of formalin-induced paw lifting/licking behavior administered 15 mins before formalin challenge measured up to 10 mins. The format is functional. The method, boiled down:
(§2)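 Male ddY mice given an intrathecal bolus. After 15 min, 2% formalin (20 µL) injected subcutaneously into the plantar hindpaw. Total lifting/licking time recorded for 0–10 min (first phase) and 15–25 min (second phase). Mean of n = 6 against vehicle, Dunnett's test. ED50 in nmol/body.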

Data set [6] has as its system Mus musculus. As to the kind of experiment: Antinociceptive activity in intrathecally dosed ddY mouse assessed as reduction of formalin-induced paw lifting/licking behavior administered 15 mins before formalin challenge measured after 15 to 25 mins. The data set is classed as functional. The method, boiled down: as §2
Data set [7] is described as follows: Aqueous solubility of the compound in Japanese Pharmacopoeia 1st fluid at pH 1.2. The data set is classed as physicochemical. The method, boiled down:
as §1

The target of data set [8] is Voltage-gated inwardly rectifying potassium channel KCNH2 (Homo sapiens, UniProt Q12809). Description: Inhibition of human ERG expressed in CHO cells after 10 mins by Rb efflux assay. The format is cell-based.
Voltage-gated inwardly rectifying potassium channel KCNH2, sequence (Q12809 whole entry): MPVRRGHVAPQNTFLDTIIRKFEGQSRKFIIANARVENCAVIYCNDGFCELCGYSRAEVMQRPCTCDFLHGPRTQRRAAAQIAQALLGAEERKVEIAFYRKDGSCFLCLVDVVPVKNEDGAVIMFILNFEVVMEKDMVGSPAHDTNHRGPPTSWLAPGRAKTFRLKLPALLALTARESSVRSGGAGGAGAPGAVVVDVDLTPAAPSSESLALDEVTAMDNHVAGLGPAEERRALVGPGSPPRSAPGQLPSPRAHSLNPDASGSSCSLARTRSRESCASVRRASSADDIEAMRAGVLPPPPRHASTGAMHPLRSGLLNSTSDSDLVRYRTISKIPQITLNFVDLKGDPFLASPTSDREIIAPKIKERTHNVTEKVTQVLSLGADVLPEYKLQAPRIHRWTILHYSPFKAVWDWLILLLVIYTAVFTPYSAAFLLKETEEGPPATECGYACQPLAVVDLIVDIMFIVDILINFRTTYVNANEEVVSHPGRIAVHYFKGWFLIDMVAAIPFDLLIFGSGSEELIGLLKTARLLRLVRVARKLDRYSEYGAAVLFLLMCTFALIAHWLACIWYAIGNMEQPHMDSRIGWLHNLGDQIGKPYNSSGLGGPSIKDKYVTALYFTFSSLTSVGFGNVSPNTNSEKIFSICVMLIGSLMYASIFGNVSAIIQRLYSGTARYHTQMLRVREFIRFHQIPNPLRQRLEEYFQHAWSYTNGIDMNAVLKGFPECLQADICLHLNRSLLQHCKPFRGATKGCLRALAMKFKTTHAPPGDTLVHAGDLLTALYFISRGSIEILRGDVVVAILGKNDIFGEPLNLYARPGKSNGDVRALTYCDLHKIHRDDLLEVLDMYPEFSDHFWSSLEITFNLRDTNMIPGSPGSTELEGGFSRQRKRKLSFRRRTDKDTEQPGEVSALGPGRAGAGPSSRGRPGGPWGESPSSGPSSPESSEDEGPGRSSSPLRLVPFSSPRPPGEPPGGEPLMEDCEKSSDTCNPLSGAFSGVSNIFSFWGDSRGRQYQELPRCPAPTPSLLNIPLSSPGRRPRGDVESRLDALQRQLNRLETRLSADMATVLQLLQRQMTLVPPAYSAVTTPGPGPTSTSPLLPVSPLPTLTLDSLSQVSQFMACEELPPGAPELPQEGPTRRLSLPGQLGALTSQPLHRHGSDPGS
For data set [9], the system named is Mus musculus. Description: Toxicity in intrathecally dosed ddY mouse at 10 to 100 […] measured up to 25 mins. To be noted: in vivo, icv_or_intrathecal. The format is organism-based.
The nature of data set [10]: Lipophilicity, log D of the compound at pH 7.4. The data set is classed as physicochemical. The method, boiled down:
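cLogD at pH 7.4 calculated with ACD/PhysChem Batch rather than measured.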

The test system of data set [11] is Rattus norvegicus. As to the kind of experiment: Neurotoxicity in Sprague-Dawley rat assessed as effect on motor coordination by measuring time spent on rod at 30 mg/kg, po by rotarod test. The data set is classed as toxicity, organism-based. As to conditions: in vivo. The method, boiled down: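 Motor coordination in Sprague-Dawley rats after oral dosing, assessed by an accelerating rotarod test.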
On the technique in general: The rotarod test checks motor coordination on a turning rod.

Data set [12] can be described thus: Intrinsic clearance in human liver microsomes at 0.2 uM measured up to 45 mins by LC-MS/MS analysis. The data set is classed as ADME. To be noted: read-out: CLH. The method in brief: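 Human liver microsomes (0.2 mg protein/mL) in 100 mM Na+–K+ phosphate buffer pH 7.4 with 1 mM NADPH and 0.1 mM EDTA, preincubated 5 min at 37 °C. Compound at 0.2 µM final, sampled at 0, 15, 30 and 45 min. Residual compound measured by LC–MS/MS. CLint = disappearance rate constant / microsomal protein, from a least-squares linear fit.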

What is called IC50 is the concentration needed to halve the response being measured. By solubility is commonly meant the concentration that dissolves in the medium under given conditions. The inhibition in vivo is how much of the control response was suppressed. Broadly, the logD is the decadic logarithm of the distribution of all forms, ionised or not, between an organic phase and buffer at a given pH. Higher therefore signals higher lipophilicity.

Consider `Cc1ccc2c(c1)C(C(C)C)N(C(=O)CNCC1(O)CCCCC1)CC2` (stereo not drawn), for which the IC50 in data set [1] is 1.4 µM; against Cytochrome P450 2D6, less than 0.78 µM.
Regarding `COc1ccc2c(c1)CCN(C(=O)CNCC1(O)CCCCC1)[C@@H]2C(C)C`, the Activity result is “Dose-dependent effect” with Rattus norvegicus [2]; “Dose-dependent effect” in the data set on Mus musculus [5]; “Dose-dependent effect” in the data set on Mus musculus [6]; “Non-toxic” in the data set on Mus musculus [9]; “Non-toxic” in the data set on Rattus norvegicus [11]. For the same compound, the solubility in [3] and in data set [7] was more than 100 µg/mL throughout. For the same compound, in the data set on Mus musculus [4], the inhibition in vivo at 100 mg/kg amounted to 64%. The IC50 is 1.9 µM in data set [1], more than 50 µM on Cytochrome P450 2C9 and more than 100 µM in data set [8]. Besides, the ED50 is recorded as more than 100 nmol with Mus musculus [5] and 25.4 nmol in the data set with Mus musculus [6]. Moreover, the log distribution coefficient (logD) in data set [10] stood at 2.4. In data set [12], the CLint scaled at 0.2 µM is 101 mL/min/kg.
On to `COc1ccc2c(c1)CCN(C(=O)CNCC1(O)CCCCC1)C2C(C)C` (stereo not drawn), for which the 50% inhibitory concentration (IC50) in [1] amounted to 1.3 µM.
On to `COc1ccc2c(c1)CCN(C(=O)CNCC1(O)CCCCC1)[C@H]2C(C)C`, for which the solubility in data set [3] and in data set [7] was more than 100 µg/mL each time. Further, the IC50 in [1] is 2.1 µM; on Cytochrome P450 2C9 it was more than 50 µM; in data set [8] it was more than 100 µM. Also, in data set [12], the CLint scaled at 0.2 µM came out at 188 mL/min/kg.
Regarding `CCC(CC)C1c2ccccc2CCN1C(=O)CNCC1(O)CCCCC1` (stereo not drawn), the IC50 in data set [1] was 0.73 µM; against Cytochrome P450 2D6, less than 0.78 µM.
With `O=C(CNCC1(O)CCCCC1)N1CCc2ccccc2[C@@H]1c1ccccc1`, the IC50 is 1 µM in [1] and less than 0.39 µM on Cytochrome P450 2D6.
Turning to `CC(C)(C)C1c2ccccc2CCN1C(=O)CNCC1(O)CCCCC1` (stereo not drawn), the results for the IC50 (in data set [1]; against Cytochrome P450 2D6) were 0.8 µM and less than 0.78 µM, respectively.
Take `CC(C)C1c2ccccc2CCN1C(=O)CNCC1(O)CCCCC1` (stereo not drawn): the 50% inhibitory concentration (IC50) in data set [1] stood at 1.1 µM.
On to `O=C(CNCC1(O)CCCCC1)N1CCc2ccccc2C1`, for which the concentration for half-maximal inhibition (IC50) in data set [1] turned out to be 8 µM.
For `CC(C)C1c2c(F)cccc2CCN1C(=O)CNCC1(O)CCCCC1` (stereo not drawn), the 50% inhibitory concentration (IC50) in data set [1] was determined as 1.5 µM.
In the case of `Cc1cccc2c1CCN(C(=O)CNCC1(O)CCCCC1)C2C(C)C` (stereo not drawn), the IC50 was 1.4 µM in data set [1] and less than 0.78 µM on Cytochrome P450 2D6.
The corresponding values for `CC(C)C1c2cc(F)ccc2CCN1C(=O)CNCC1(O)CCCCC1` (stereo not drawn) are 1.3 µM and 0.68 µM.
For the compound `COC(C)(C)C1c2ccccc2CCN1C(=O)CNCC1(O)CCCCC1` (stereo not drawn), in [1], the IC50 stood at 3.7 µM.
Same read-out and setting: with `CC(C)(O)C1c2ccccc2CCN1C(=O)CNCC1(O)CCCCC1` (stereo not drawn) the figure was 6.1 µM.
Consider `CC(C)C1c2ccc(F)cc2CCN1C(=O)CNCC1(O)CCCCC1` (stereo not drawn), for which the values for the concentration for half-maximal inhibition (IC50) (in data set [1]; on Cytochrome P450 2D6) were 0.89 µM and 0.39 µM, respectively.
As for `O=C(CNCC1(O)CCCCC1)N1CCc2ccccc2C1C1CCCC1` (stereo not drawn), the half-inhibitory concentration (IC50) in [1] was found to be 0.99 µM.
As to `COc1cccc2c1C(C(C)C)N(C(=O)CNCC1(O)CCCCC1)CC2` (stereo not drawn), the IC50 in data set [1] worked out at 1.4 µM.
On the same count and under the same terms, with `COc1ccc2c(c1)C(C(C)C)N(C(=O)CNCC1(O)CCCCC1)CC2` (stereo not drawn) the figure was 1.6 µM; with `O=C(CNCC1(O)CCCCC1)N1CCc2ccccc2C1C1CCOCC1` (stereo not drawn), 4.1 µM.
Same read-out and setting: with `CC1c2ccccc2CCN1C(=O)CNCC1(O)CCCCC1` (stereo not drawn) the figure was 2.9 µM.
As for `Cc1cccc2c1C(C(C)C)N(C(=O)CNCC1(O)CCCCC1)CC2` (stereo not drawn), the IC50 in data set [1] is 1.6 µM; against Cytochrome P450 2D6, less than 0.78 µM.
